Experimental data published in ChEMBL document CHEMBL4321878, “Stereoselective Activity of 1-Propargyl-4-styrylpiperidine-like Analogues That Can Discriminate between Monoamine Oxidase Isoforms A and B” (J Med Chem, 2020).
Calls of active or inactive are those of the source. The rule behind the calls is not given here.

Assays:
[1] = target: T1, Amine oxidase [flavin-containing] A (Homo sapiens, UniProt P21397); conditions: 20 min
T1 sequence (P21397 whole entry): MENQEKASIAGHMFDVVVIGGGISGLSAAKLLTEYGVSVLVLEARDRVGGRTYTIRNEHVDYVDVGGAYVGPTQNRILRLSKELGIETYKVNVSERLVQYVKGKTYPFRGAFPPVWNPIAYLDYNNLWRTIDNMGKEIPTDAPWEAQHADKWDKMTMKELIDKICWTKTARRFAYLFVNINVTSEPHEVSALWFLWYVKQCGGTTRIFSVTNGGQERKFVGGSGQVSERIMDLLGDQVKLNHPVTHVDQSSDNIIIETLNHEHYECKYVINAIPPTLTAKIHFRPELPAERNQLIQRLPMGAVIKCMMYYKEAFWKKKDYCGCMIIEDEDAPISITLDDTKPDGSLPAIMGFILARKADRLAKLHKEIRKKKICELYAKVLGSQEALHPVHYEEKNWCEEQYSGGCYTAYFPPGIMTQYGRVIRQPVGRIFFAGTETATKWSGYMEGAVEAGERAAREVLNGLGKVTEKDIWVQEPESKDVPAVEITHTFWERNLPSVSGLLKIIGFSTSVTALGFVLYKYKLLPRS

[2] = Photoisomerization of the compound in D2O incubated for 7 days under sunlight by NMR analysis
[3] = system: Mus musculus; experiment: Reversal of haloperidol-induced catalepsy in Swiss mouse at 0.3 mg/kg, ip pretreated for 15 mins followed by haloperidol challenge and measured up to 90 mins; assay type: functional, organism-based
[4] = system: Mus musculus; experiment: Ex vivo inhibition of MAOB in ip dosed Swiss mouse brain homogenates measured after 30 mins using benzylamine as substrate by amplex red reagent-based horseradish peroxidase-coupled fluorescence assay; assay type: functional
[5] = system: Mus musculus; experiment: Antidepressant-like activity in Swiss mouse assessed as reduction in immobility time at 30 mg/kg, ip administered as single dose for 30 mins prior to testing measured for last 4 mins of 6 mins test by tail suspension test; assay type: functional, organism-based
[6] = Solubility of the compound in pH 7.4 sodium phosphate buffer at >100 uM; assay type: physicochemical
[7] = Cytotoxicity against human SH-SY5Y cells assessed as cell viability at 50 uM measured after 24 hrs by MTS assay relative to control; assay type: cell-based; conditions: read-out: Activity
Method in brief: (§1)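 SH-SY5Y human neuroblastoma cells grown in Advanced DMEM with 10% FBS at 37 °C, 5% CO2, and switched to serum-depleted medium before treatment. Compounds (20 mM DMSO stocks) were applied at 5, 10 or 50 μM for 24 h. Viability read by MTS assay.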

[8] = system: SH-SY5Y; experiment: Neuroprotective activity against 6-OHDA-induced toxicity in human SH-SY5Y cells assessed as LDH release at 5 uM pretreated for 30 mins followed by 6-OHDA challenge and measured after 24 hrs by cytotox-onetm homogeneous membrane integrity assay (reference value: 135%); assay type: functional
[9] = system: SH-SY5Y; experiment: Cytotoxicity against human SH-SY5Y cells assessed as reduction in cell viability at 5 to 10 uM measured after 24 hrs by MTS assay; assay type: cell-based
Method in brief: as §1

[10] = system: SH-SY5Y; experiment: Neuroprotective activity against 6-OHDA-induced toxicity in human SH-SY5Y cells assessed as reduction in propidium iodide positive cells at 5 uM pretreated for 30 mins followed by 6-OHDA challenge and measured after 24 hrs by propidium iodide staining-based flow cytometric analysis relative to 6-OHDA; assay type: functional
Method in brief: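 SH-SY5Y cells were grown in Advanced DMEM with 10% FBS at 37 °C, 5% CO2 to 80% confluence, then switched to serum-depleted medium. Compound (5 μM, from a 20 mM DMSO stock) was added 30 min before 6-OHDA (100 μM). After 24 h, PI staining was read by flow cytometry. Runs were n ≥ 2, each in duplicate, with one-way ANOVA and Bonferroni.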

[11] = target: T1, Amine oxidase [flavin-containing] A; experiment: Irreversible inhibition of recombinant human MAOA expressed in Pichia pastoris at 100 uM measured immediately by UV-vis spectrophotometric analysis relative to control
[12] = system: Mus musculus; experiment: Antianxiety activity in Swiss mouse assessed as increase in open arm entries at 1 mg/kg, ip measured after 30 mins and monitored for 5 mins by elevated plus maze test relative to control; assay type: functional
[13] = system: Mus musculus; experiment: Antianxiety activity in Swiss mouse assessed as increase in time spent in open arm entries at 1 mg/kg, ip measured after 30 mins and monitored for 5 mins by elevated plus maze test relative to control; assay type: functional
[14] = system: Mus musculus; experiment: Antianxiety activity in Swiss mouse assessed as proportion of time spent in centre at 10 mg/kg, ip measured after 30 mins and monitored for 5 mins by elevated plus maze test relative to control; assay type: functional
Method in brief: (§2)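 Adult male Swiss mice (25–30 g), given hydrochloride salts in 0.9% saline ip 30 min before the elevated plus maze; control mice received saline, with diazepam 1 mg/kg ip as reference. Scored arm entries, open-arm parameters and time in centre. Mice were used once, randomly assigned, and scored by blinded observers between 10:00 and 14:00 h.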

[15] = system: Mus musculus; experiment: Antidepressant-like activity in Swiss mouse assessed as reduction in immobility time at 3 to 10 mg/kg, ip administered as single dose for 30 mins prior to testing measured for last 4 mins of 6 mins test by tail suspension test; assay type: functional, organism-based
[16] = system: Mus musculus; experiment: Antianxiety activity in Swiss mouse assessed as number of total arm entries at 10 mg/kg, ip measured after 30 mins and monitored for 5 mins by elevated plus maze test; assay type: functional
Method in brief: as §2

[17] = system: Mus musculus; experiment: Effect on spontaneous locomotor activity in Swiss mouse assessed as change in number of light beam crossings at 10 mg/kg, ip measured after 30 mins and monitored for 5 mins; assay type: ADME, organism-based; conditions: in vivo
[18] = Apparent permeability across absorptive direction in Sprague-Dawley rat ileum at 50 uM measured after 20 mins LC-MS/MS analysis; assay type: ADME, tissue-based

Compound C#CCN1CCC(/C=C\c2ccc(C(F)(F)F)cc2)CC1 has an activity at 100 µM [1] of 80.1%.
Work on C#CCN1CCC(/C=C\c2ccc(C(N)=O)cc2)CC1 yielded an activity at 100 µM [1] of 89.5%.
In the case of C#CCN1CCC(CCc2ccc(C)cc2)CC1, the activity at 100 µM [1] is reported as 68.1%.
With C#CCN1CCC(CCc2ccc(C(F)(F)F)cc2)CC1 [listing 1 of 2 here] the Drug metabolism [2] was “Metabolite not detected”, the Activity [3] was “inactive” and the inhibition [4] was “Dose-dependent effect”.
Work on C#CCN1CCC(CCc2ccc(OC)cc2)CC1 yielded an activity at 100 µM [1] of 62.2%.
With C#CCN1CCC(/C=C/c2ccc(C)cc2)CC1 the activity at 100 µM [1] was 57.3%.
For CN(C)CCCN1c2ccccc2CCc2ccccc21, the Activity [5] was “Active”.
For C#CCN1CCC(CCc2ccc(C(C)C)cc2)CC1, the solubility [6] was “Insoluble”.
With C#CCN1CCC(/C=C/c2ccc(C#N)cc2)CC1 the solubility [6] was “Insoluble”.
With C#CCN1CCC(/C=C/c2ccc(C(C)C)cc2)CC1 the solubility [6] was “Insoluble”.
Compound C#CCN1CCC(/C=C\c2ccc(C)cc2)CC1 has an activity at 100 µM [1] of 62.2%.
For C#CCN1CCC(CCc2ccc(C#N)cc2)CC1.Cl, the viability at 24 h, 50 µM [7] was > 80%, the Activity [8] was 82% and the Activity [9] was “Non-Toxic”.
With C#CCN1CCC(CCc2ccc(C(C)C)cc2)CC1.Cl the “fold change (FC)” value [10] was 0.68, the viability at 24 h, 50 µM [7] was > 80% and the Activity [8] was 82%. For the same compound, the Activity [9] was “Non-Toxic”.
C#CCN1CCC(/C=C/c2ccc(OC)cc2)CC1 showed an activity at 100 µM [1] of 56.1%.
C#CCN1CCC(CCc2ccc(C(F)(F)F)cc2)CC1 [listing 2 of 2 here] gave an activity at 100 µM [1] of 62.3%.
C#CCN(C)CCCOc1ccc(Cl)cc1Cl [CLORGILINE] gave an inhibition at 100 µM [11] of 100%.
For C#CCN1CCC(/C=C/c2ccc(F)cc2)CC1.Cl, the viability at 24 h, 50 µM [7] was > 80%, the Activity [8] was 76% and the Activity [9] was “Non-Toxic”.
In the case of C#CCN1CCC(CCc2ccc(C(N)=O)cc2)CC1, the activity at 100 µM [1] is reported as 75.1%.
Compound C#CCN1CCCC(CCc2ccc(F)cc2)C1 (racemic) has an activity at 100 µM [1] of 93.1%.
In the case of C#CCN1CCC(CCc2ccccc2)CC1, the solubility [6] is reported as “Insoluble”.
Compound C#CCN1CCC(/C=C\c2ccc(S(C)(=O)=O)cc2)CC1 has an activity at 100 µM [1] of 70.6%.
With CN1C(=O)CN=C(c2ccccc2)c2cc(Cl)ccc21 [DIAZEPAM] the “fold change (FC)” value [12] was 2.1 and the “fold change (FC)” value [13] was 2.4.
In the case of C#CCN1CCC(CCc2cc(F)c(F)cc2F)CC1, the activity at 100 µM [1] is reported as 65.6%.
C#CCN1CCC(CCc2ccc(F)cc2)CC1 gave an activity at 100 µM [1] of 76.9%.
C#CCN1CCC(/C=C/c2ccc(C(F)(F)F)cc2)CC1 [listing 1 of 2 here] showed an activity at 100 µM [1] of 64.9%.
Compound C#CCN1CCCC(/C=C/c2cc(F)c(F)cc2F)C1 (racemic) has an activity at 100 µM [1] of 102%.
With C#CCN1CCC(/C=C\c2ccc(F)cc2)CC1.Cl the viability at 24 h, 50 µM [7] was > 80%, the Activity [14] was 13.4% and the Activity [15] was “Active”. The Activity [9] was “Non-Toxic”, the Activity [16] was 9.7 and the Activity [17] was “Toxic”.
C#CCN1CCC(/C=C/c2ccc(S(C)(=O)=O)cc2)CC1 showed an activity at 100 µM [1] of 68.7%.
In the case of C#CCN1CCC(/C=C/c2ccc(C(F)(F)F)cc2)CC1 [listing 2 of 2 here], the Drug metabolism [2] is reported as “Metabolite not detected”.
With C#CCN1CCC(/C=C\c2ccc(Cl)cc2)CC1 the solubility [6] was “Insoluble”.
Compound C#CCN1CCC(/C=C/c2ccc(C(N)=O)cc2)CC1 has an activity at 100 µM [1] of 64.8%.
Work on C#CCN1CCCC(CCc2cc(F)c(F)cc2F)C1 (racemic) yielded an activity at 100 µM [1] of 86%.
In the case of C#CCN1CCC(/C=C/c2ccc(Br)cc2)CC1, the activity at 100 µM [1] is reported as 54.5%.
C#CCN1CCCC(/C=C/c2ccc(F)cc2)C1 (racemic) gave an activity at 100 µM [1] of 91%.
COCCc1ccc(OCC(O)CNC(C)C)cc1 (stereo unspecified) [METOPROLOL] showed a Papp A→B at 20 min, 50 µM [18] of 14 ×10⁻⁶ cm/s.
In the case of C#CCN1CCC(/C=C\c2ccccc2)CC1.Cl, the viability at 24 h, 50 µM [7] is reported as > 80%, the Activity [15] is reported as “inactive” and the Activity [9] is reported as “Non-Toxic”.
C#CCN1CCC(CCc2cccc(C(F)(F)F)c2)CC1 gave an activity at 100 µM [1] of 71.6%.
With C#CCN1CCC(CCc2ccc(Cl)cc2)CC1 the activity at 100 µM [1] was 67.7%.
C#CCN1CCC(CCc2ccc(O)cc2)CC1 showed an activity at 100 µM [1] of 67.7%.
